Data set [1] has as its system MCF7. Description: Induction of cell cycle arrest in human MCF7 cells assessed as accumulation at G2 phase at 10 uM after 24 hrs by propidium iodide-staining based FACS analysis (reference value: 20 %). It counts as functional. The essentials: (§1)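 MCF-7 or PC-3 cells treated at indicated concentrations for 24 h, pelleted, PBS-washed, fixed in ice-cold 70% ethanol overnight at 4 °C. RNase 0.2 mg/mL 1 h at 37 °C, propidium iodide 10 µg/mL 30 min dark. 10,000 events (FL2-A vs FL2-W) by flow cytometry; fractions in apoptosis/sub-G1, G1, S, G2-M.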
On the technique in general: In flow cytometry, cells or beads pass a laser one at a time.

In data set [2] the test system is MCF7. Description: Induction of cell cycle arrest in human MCF7 cells assessed as accumulation at S phase at 30 uM after 24 hrs by propidium iodide-staining based FACS analysis (reference value: 30 %). In kind it is functional. The method, boiled down:
as §1

Data set [3] deals with MCF7. Nature of the data set: Induction of cell cycle arrest in human MCF7 cells assessed as apoptotic cells at 20 uM after 24 hrs by propidium iodide-staining based FACS analysis (reference value: 8 %). In kind it is functional. The method, boiled down:
as §1

Data set [4] is described as follows: Downregulation of PI3Kbeta expression in human MCF7 cells at 30 uM by Western blot analysis. In kind it is functional, cell-based. The essentials: (§2)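 MCF-7 or PC-3 cells (2 × 10^6) treated with compound, lysed (1 × 10^6 cells) in cold NP-40 buffer with protease inhibitors 30 min on ice, 12,000 g 10 min 4 °C. 50 µg protein per lane on SDS-PAGE, PVDF transfer, 5% milk block, primary antibody 2 h, HRP secondary 1 h, ECL on film; β-actin internal control.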
(In general: Immunoblotting shows a protein as a band on a membrane.)

Data set [5] can be described thus: Downregulation of PI3Kdelta expression in human MCF7 cells at 30 uM by Western blot analysis. It counts as functional, cell-based. The method, boiled down:
as §2

Data set [6] is described as follows: Anticancer activity against Swiss mouse EAC cells implanted in Swiss mouse assessed as tumor growth inhibition at 25 mg/kg, ip administered for 1 to 9 days measured on day 12 relative to control. In kind it is functional. As to conditions: Ehrlich, read-out: TGI. The method, boiled down:
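Swiss mice given 1 × 10^7 EAC cells i.p. on day 0, randomized next day (treated n=7, control n=10). Compound given i.p. days 1-9; saline control (0.2 ml i.p.), 5-fluorouracil 20 mg/kg i.p. reference. Sacrificed day 12; ascitic fluid collected; % TGI from total peritoneal tumor cell count versus control.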

The subject of data set [7] is Mus musculus. Nature of the data set: Toxicity in Swiss mouse implanted with Swiss mouse EAC cells assessed as mortality at 25 mg/kg, ip administered for 1 to 9 days measured on day 12. To be noted: in vivo. In kind it is organism-based, Ehrlich. The essentials: (§3)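 1×10^7 EAC cells injected intraperitoneally into Swiss mice on day 0. Mice randomized next day: treated groups n=7, saline control n=10 (0.2 ml i.p.). Dosing i.p. days 1–9. Sacrifice on day 12; ascitic fluid collected from the peritoneal cavity. % tumor growth inhibition from total tumor cell count versus control. Body weight and mortality tracked.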

Data set [8] concerns Mus musculus. Description: Toxicity in Swiss mouse implanted with Swiss mouse EAT cells assessed as body weight at 25 mg/kg, ip administered for 1 to 9 days measured on day 9 (reference value: 22.8 g). It counts as organism-based. To be noted: in vivo.
Data set [9] is described as follows: Cytotoxicity against human PC3 cells assessed as cell growth inhibition after 6 hrs by MTT assay. It counts as functional. As to conditions: PC-3, 6 h. On the technique in general: Formazan colour is commonly taken as a measure of viable cells.
For data set [10], the system named is Mus musculus. Nature of the data set: Toxicity in Swiss mouse implanted with Swiss mouse EAC cells assessed as mortality at 70 mg/kg, ip administered for 1 to 9 days measured on day 12. It counts as organism-based, Ehrlich. As to conditions: in vivo. The method, boiled down:
as §3

The subject of data set [11] is PC-3. Description: Induction of cell cycle arrest in human PC3 cells assessed as accumulation at S phase at 10 uM after 24 hrs by propidium iodide-staining based FACS analysis (reference value: 44 %). In kind it is functional. The method, boiled down:
as §1

A short description of data set [12]: Downregulation of PI3Kbeta expression in human PC3 cells at 30 uM by Western blot analysis. It counts as functional, cell-based. To be noted: PC-3. The method, boiled down:
as §2

Data set [13] can be described thus: Cytotoxicity against human PC3 cells assessed as cell growth inhibition after 24 hrs by MTT assay. To be noted: PC-3, 24 h. It counts as functional.
Data set [14] relates to PC-3. Description: Induction of apoptosis in human PC3 cells assessed as loss of mitochondrial membrane potential at 30 uM after 24 hrs by rhodamine-123-staining based FACS analysis (reference value: 5 % ). In kind it is functional. The essentials: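 Cells (MCF-7 or PC-3) exposed to indicated concentrations for 24 h; rhodamine-123 (5 µM) added 1 h before end. Cells collected, PBS-washed; fluorescence of 10,000 events read in FL-1 by flow cytometry, loss of mitochondrial potential scored as decreased intensity.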

SMILES strings stand for the structures.

On to `N#CCc1ccc(Nc2ncnc3ccc(-c4ccc5[nH]ccc5c4)cc23)cc1`, for which the Activity with MCF7 [1] was 1%; with MCF7 [2], 53%; in the data set with MCF7 [3], 12%; in data set [4], 4%; in [5], 30%; in the data set with Mus musculus [7], “Non-Toxic”. Besides, the Activity in the data set on Mus musculus [8] was determined as 21 g. For the same compound, in [6], the inhibition in vivo at 25 mg/kg was found to be 62%.

With `N#CCc1ccc(Nc2ncnc3ccc(-c4cncc5ccccc45)cc23)cc1`, the values for the GI50 in data set [9] and in data set [13] were 567 µM and 28 µM, respectively. The Activity result in the data set on Mus musculus [10] is “Non-Toxic”; in the data set with PC-3 [11] it was 56%; in data set [12] it was 42%; in the data set on PC-3 [14], 18%.

What is called GI50 is the concentration that inhibits growth by half.

Values taken from ChEMBL document CHEMBL3868583, “6-Aryl substituted 4-(4-cyanomethyl) phenylamino quinazolines as a new class of isoform-selective PI3K-alpha inhibitors” (Eur J Med Chem, 2016).
